Activity calls are given as the source filed them. The rule behind the calls is not given here.
How the values were obtained:
A549 [1] = experiment: Antiproliferative activity against human A549 cells after 48 hrs by MTT assay; assay type: functional, cell-based; details: A549, 48 h
Procedure, shortened: (§1)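 MTT assay. Cells were seeded at 5.0 × 10⁴ cells/ml in 100 μL per well and grown 24 h. They were then exposed to a range of concentrations for 48 h. MTT (5 mg/ml) was added for 4 h, the supernatant was removed and DMSO was added. OD was read at 570 nm. Assays were run in triplicate and IC50 is reported as mean ± SD, n = 3.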

HepG2 = experiment: Antiproliferative activity against human HepG2 cells after 48 hrs by MTT assay; assay type: functional, cell-based; details: HepG2, 48 h; procedure, shortened: as §1
HOS = experiment: Antiproliferative activity against human HOS cells after 48 hrs by MTT assay; assay type: functional, cell-based; procedure, shortened: as §1
[2] = Drug metabolism in human A549 cells assessed as nitric oxide release at 4 uM measured up to 24 hrs; assay type: ADME, cell-based; details: a549, 24 h
Procedure, shortened: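 A549 cells were seeded at 5.0 × 10⁴ cells/ml in 100 μL wells and grown 24 h at 37 °C. Hybrids were added at 4 μM for varying times, with 24 h used for the full set. NO was measured with a Nitrate/Nitrite assay kit against a standard curve, reading OD at 550 nm. Values are the mean of three independent experiments.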

MCF7 = experiment: Antiproliferative activity against human MCF7 cells after 48 hrs by MTT assay; assay type: functional, cell-based; details: MCF7, 48 h; procedure, shortened: as §1
A549 [3] = experiment: Induction of apoptosis in human A549 cells assessed as early apoptotic cells at 0.3 uM after 48 hrs by Annexin V-FITC/propidium iodide staining-based flow cytometric analysis (reference value: 0.5%); assay type: functional
Procedure, shortened: (§2)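 A549 cells (4 × 10⁵ per 6 cm dish) were grown 24 h, then treated for 48 h. Cells were harvested, washed twice with cold PBS and resuspended in 250 μL binding buffer with 2.5 μL PI and 2.5 μL Annexin V-FITC. After 15 min at room temperature in the dark, they were analysed by flow cytometry for early and late apoptotic fractions.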

A549 [4] = experiment: Induction of apoptosis in human A549 cells assessed as necrotic cells at 0.6 uM after 48 hrs by Annexin V-FITC/propidium iodide staining-based flow cytometric analysis (reference value: 0.6%); assay type: functional; procedure, shortened: as §2
A549 [5] = experiment: Induction of apoptosis in human A549 cells assessed as chromatin condensation at 0.3 to 1.2 uM after 48 hrs by Hoechst 33342 staining based fluorescent microscopic method; assay type: functional, cell-based
Procedure, shortened: (§3)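 A549 cells (4 × 10⁵ per 6 cm dish) were grown 24 h, then treated for 48 h. Cells were washed twice with PBS, stained with Hoechst 33342 (10 µg/ml) for 5 min at room temperature in the dark, and examined by fluorescence microscopy for chromatin condensation and nuclear fragmentation.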

A549 [6] = experiment: Induction of apoptosis in human A549 cells assessed as early apoptotic cells at 1.2 uM after 48 hrs by Annexin V-FITC/propidium iodide staining-based flow cytometric analysis (reference value: 0.5%); assay type: functional
[7] = molecular target: T1, Heat shock protein HSP90 (Homo sapiens) (UniProt P07900+P08238); experiment: Inhibition of HSP90 in human A549 cells assessed as decrease in CDK4 protein expression at 0.5 to 2.5 uM after 24 hrs by Western blot analysis; assay type: cell-based
Procedure, shortened: (§4)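 A549 cells (5 × 10⁵ per 6 cm dish) were grown 24 h, then treated for 24 h. Cells were lysed and the lysate spun at 10,000 g for 20 min at 4 °C. Protein was adjusted to 3 mg/ml by BCA and run on 10% SDS-PAGE. Blots were probed with monoclonal antibodies for Cdk4, Hsp90, p-Akt and Akt, with β-actin as internal control.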

A549 [8] = experiment: Induction of apoptosis in human A549 cells assessed as early apoptotic cells at 0.6 uM after 48 hrs by Annexin V-FITC/propidium iodide staining-based flow cytometric analysis (reference value: 0.5%); assay type: functional; procedure, shortened: as §2
A549 [9] = experiment: Induction of apoptosis in human A549 cells assessed as late apoptotic cells at 1.2 uM after 48 hrs by Annexin V-FITC/propidium iodide staining-based flow cytometric analysis (reference value: 0.4%); assay type: functional
A549 [10] = experiment: Induction of apoptosis in human A549 cells assessed as late apoptotic cells at 0.6 uM after 48 hrs by Annexin V-FITC/propidium iodide staining-based flow cytometric analysis (reference value: 0.4%); assay type: functional; procedure, shortened: as §2
A549 [11] = experiment: Induction of apoptosis in human A549 cells assessed as necrotic cells at 0.3 uM after 48 hrs by Annexin V-FITC/propidium iodide staining-based flow cytometric analysis (reference value: 0.6%); assay type: functional; procedure, shortened: as §2
A549 [12] = experiment: Induction of apoptosis in human A549 cells assessed as viable cells at 1.2 uM after 48 hrs by Annexin V-FITC/propidium iodide staining-based flow cytometric analysis (reference value: 98.5%); assay type: functional; details: A549, 48 h, read-out: Activity
A549 [13] = experiment: Cell cycle arrest in human A549 cells assessed as accumulation at G2 phase at 0.4 uM by after 24 hrs by RNase A/propidium iodide staining-based flow cytometric analysis (reference value: 24.84%); assay type: functional
A549 [14] = experiment: Cell cycle arrest in human A549 cells assessed as accumulation at G1 phase at 0.4 uM by after 24 hrs by RNase A/propidium iodide staining-based flow cytometric analysis (reference value: 46.97%); assay type: functional
A549 [15] = experiment: Cell cycle arrest in human A549 cells assessed as accumulation at G1 phase at 0.2 uM by after 24 hrs by RNase A/propidium iodide staining-based flow cytometric analysis (reference value: 46.97%); assay type: functional
A549 [16] = experiment: Cell cycle arrest in human A549 cells assessed as accumulation at S phase at 0.8 uM by after 24 hrs by RNase A/propidium iodide staining-based flow cytometric analysis (reference value: 28.11%); assay type: functional
A549 [17] = experiment: Induction of apoptosis in human A549 cells after 48 hrs by Annexin V-FITC/propidium iodide staining-based flow cytometric analysis; assay type: functional, cell-based; procedure, shortened: as §2
A549 [18] = experiment: Induction of apoptosis in human A549 cells assessed as late apoptotic cells at 0.3 uM after 48 hrs by Annexin V-FITC/propidium iodide staining-based flow cytometric analysis (reference value: 0.4%); assay type: functional; procedure, shortened: as §2
A549 [19] = experiment: Cell cycle arrest in human A549 cells assessed as accumulation at G1 phase at 0.8 uM by after 24 hrs by RNase A/propidium iodide staining-based flow cytometric analysis (reference value: 46.97%); assay type: functional
[20] = molecular target: T1, Heat shock protein HSP90 (Homo sapiens); experiment: Inhibition of HSP90 in human A549 cells at 0.5 to 2.5 uM after 24 hrs by Western blot analysis; assay type: cell-based; procedure, shortened: as §4
A549 [21] = experiment: Induction of apoptosis in human A549 cells assessed as viable cells at 0.6 uM after 48 hrs by Annexin V-FITC/propidium iodide staining-based flow cytometric analysis (reference value: 98.5%); assay type: functional; details: A549, 48 h, read-out: Activity; procedure, shortened: as §2
A549 [22] = experiment: Induction of apoptosis in human A549 cells assessed as necrotic cells at 1.2 uM after 48 hrs by Annexin V-FITC/propidium iodide staining-based flow cytometric analysis (reference value: 0.6%); assay type: functional
A549 [23] = experiment: Induction of apoptosis in human A549 cells assessed as viable cells at 0.3 uM after 48 hrs by Annexin V-FITC/propidium iodide staining-based flow cytometric analysis (reference value: 98.5%); assay type: functional; details: A549, 48 h, read-out: Activity; procedure, shortened: as §2
A549 [24] = experiment: Cell cycle arrest in human A549 cells assessed as accumulation at S phase at 0.2 uM by after 24 hrs by RNase A/propidium iodide staining-based flow cytometric analysis (reference value: 28.11%); assay type: functional
[25] = molecular target: T1, Heat shock protein HSP90 (Homo sapiens); experiment: Inhibition of HSP90 in human A549 cells assessed as decrease in Akt phosphorylation at 0.5 to 2.5 uM after 24 hrs by Western blot analysis; assay type: cell-based; procedure, shortened: as §4
A549 [26] = experiment: Cell cycle arrest in human A549 cells assessed as accumulation at G2 phase at 0.2 uM by after 24 hrs by RNase A/propidium iodide staining-based flow cytometric analysis (reference value: 24.84%); assay type: functional
A549 [27] = experiment: Induction of apoptosis in human A549 cells assessed as nuclear fragmentation at 0.3 to 1.2 uM after 48 hrs by Hoechst 33342 staining based fluorescent microscopic method; assay type: functional, cell-based; procedure, shortened: as §3
A549 [28] = experiment: Cell cycle arrest in human A549 cells assessed as accumulation at G2 phase at 0.8 uM by after 24 hrs by RNase A/propidium iodide staining-based flow cytometric analysis (reference value: 24.84%); assay type: functional
A549 [29] = experiment: Cell cycle arrest in human A549 cells assessed as accumulation at S phase at 0.4 uM by after 24 hrs by RNase A/propidium iodide staining-based flow cytometric analysis (reference value: 28.11%); assay type: functional

Structure (SMILES): CC1=C(O)C(=O)C=C2C1=CC=C1[C@@]2(C)CC[C@@]2(C)[C@@H]3C[C@](C)(C(=O)OCCCCO[N+](=O)[O-])CC[C@]3(C)CC[C@]12C
- IC50 (A549 [1]): 4210 nM
- IC50 (HepG2): 6080 nM
- IC50 (HOS): 2430 nM
- Drug metabolism [2]: Metabolite_Detected
- IC50 (MCF7): 3820 nM

Structure (SMILES): CC1=C(O)C(=O)C=C2C1=CC=C1[C@@]2(C)CC[C@@]2(C)[C@@H]3C[C@](C)(C(=O)OCCCCOc4no[n+]([O-])c4S(=O)(=O)c4ccccc4)CC[C@]3(C)CC[C@]12C
- IC50 (A549 [1]): 2460 nM
- IC50 (HepG2): 3530 nM
- IC50 (HOS): 2470 nM
- IC50 (MCF7): 3950 nM

Structure (SMILES): CC1=C(O)C(=O)C=C2C1=CC=C1[C@@]2(C)CC[C@@]2(C)[C@@H]3C[C@](C)(C(=O)OCC(C)Oc4no[n+]([O-])c4S(=O)(=O)c4ccccc4)CC[C@]3(C)CC[C@]12C (stereo partly specified)
- IC50 (A549 [1]): 2070 nM
- IC50 (HepG2): 2390 nM
- IC50 (HOS): 3030 nM
- IC50 (MCF7): 2020 nM

Structure (SMILES): NCCCOc1no[n+]([O-])c1S(=O)(=O)c1ccccc1
- IC50 (A549 [1]): 25500 nM

Structure (SMILES): CC1=C(O)C(=O)C=C2C1=CC=C1[C@@]2(C)CC[C@@]2(C)[C@@H]3C[C@](C)(C(=O)OCCOc4no[n+]([O-])c4S(=O)(=O)c4ccccc4)CC[C@]3(C)CC[C@]12C
- IC50 (A549 [1]): 2280 nM
- IC50 (HepG2): 4750 nM
- IC50 (HOS): 1690 nM
- Drug metabolism [2]: Metabolite_Detected
- IC50 (MCF7): 2760 nM

Structure (SMILES): CC1=C(O)C(=O)C=C2C1=CC=C1[C@@]2(C)CC[C@@]2(C)[C@@H]3C[C@](C)(C(=O)NCCCOc4no[n+]([O-])c4S(=O)(=O)c4ccccc4)CC[C@]3(C)CC[C@]12C
- Activity (A549 [3]): 3.1%
- Activity (A549 [4]): 5.3%
- Activity (A549 [5]): Active
- Activity (A549 [6]): 12.9%
- inhibition [7]: Active
- Activity (A549 [8]): 9.9%
- IC50 (A549 [1]): 430 to 480 nM
- Activity (A549 [9]): 31%
- Activity (A549 [10]): 20%
- IC50 (HepG2): 1410 nM
- IC50 (HOS): 510 nM
- Activity (A549 [11]): 1.7%
- viability at 1.2 µM (A549 [12]): 46.3%
- Activity (A549 [13]): 18.38%
- Activity (A549 [14]): 56.36%
- Activity (A549 [15]): 52.05%
- Activity (A549 [16]): 25.48%
- Activity (A549 [17]): Dose-dependent effect
- Activity (A549 [18]): 6.4%
- Activity (A549 [19]): 61.12%
- inhibition [20]: inactive
- viability at 0.6 µM (A549 [21]): 64.8%
- Activity (A549 [22]): 9.8%
- viability at 0.3 µM (A549 [23]): 88.8%
- Activity (A549 [24]): 27.71%
- inhibition [25]: Active
- Drug metabolism [2]: Metabolite_Detected
- Activity (A549 [26]): 21.12%
- Activity (A549 [27]): Active
- Activity (A549 [28]): 16.59%
- IC50 (MCF7): 780 nM
- Activity (A549 [29]): 25.12%

Source: ChEMBL document CHEMBL4325837, “Discovery of novel NO-releasing celastrol derivatives with Hsp90 inhibition and cytotoxic activities” (Eur J Med Chem, 2018)
